Drawing on ChEMBL document CHEMBL1123762, “Synthesis and antiviral evaluation of carbocyclic analogues of 2-amino-6-substituted-purine 3'-deoxyribofuranosides” (1987), this text covers VR, MIC50 and Ratio for six compounds.

Values after ≈ are worked out from the molar mass of the structure shown. Values joined by “and” are separate entries in the source; they are usually repeats but may differ in a detail not shown here. Identical values can stand only once.

Format in all cases: functional
The subject of test [1] is unidentified influenza virus. The test can be described thus: Antiviral activity is expressed as virus rating (VR) against the influenza Ao/PR/8/34 virus strain. In short, it runs like this: (§1)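 Virus rating (VR) from CPE inhibition in monolayers: HSV-1 377 and HSV-2 MS in Vero cells, HSV-1 HF in H.Ep.-2 cells, influenza A0/PR/8/34 in MDCK cells. A VR of 1.0 or more means definite, significant activity. A VR of 0.5–0.9 means marginal to moderate activity. A VR below 0.5 usually means no significant activity.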

Test [2] has as its system unidentified influenza virus. The test is described as follows: Antiviral activity against the influenza Ao/PR/8/34 virus strain. In short, it runs like this: (§2)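 Cytopathic effect (CPE) inhibition in cell monolayers. Host cells: HSV-1 strain 377 (TK+) and HSV-2 strain MS (TK+) in Vero cells; HSV-1 strain HF (TK−) in H.Ep.-2 cells; influenza A0/PR/8/34 in Madin-Darby canine kidney cells. MIC50 is the concentration giving 50% inhibition of virus-induced CPE. ara-A was run as the positive control in the HSV tests.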

For test [3], the system named is Human alphaherpesvirus 1. The test is described as follows: Antiviral activity is expressed as virus rating (VR) against the HSV-1 377 strain. The method in brief: as §1
The subject of test [4] is Human alphaherpesvirus 1. The test is described as follows: Antiviral activity is expressed as virus rating (VR) against the HSV-1 HF strain. The method in brief: as §1
For test [5], the system named is Human alphaherpesvirus 1. The test can be described thus: Antiviral activity against the HSV-1 HF strain from monolayers of human epidermoid carcinoma (H.Ep.-2) cells. In short, it runs like this:
as §2

Test [6] deals with Human alphaherpesvirus 1. The test is described as follows: Antiviral activity against the HSV-1 377 strain from monolayers of vero cells. The method in brief:
as §2

The nature of test [7]: Ratio measured as the VR of C-3''-deoxyribofuranoside to the VR at a MIC of 3 ug/mL.
A short description of test [8]: Ratio measured as the VR of C-3''-deoxyribofuranoside to the VR at a MIC of 54 ug/mL.
Test [9] is described as follows: Ratio measured as the VR of C-3''-deoxyribofuranoside to the VR at a MIC of 14 ug/mL.
Test [10] is described as follows: Ratio measured as the VR of C-3''-deoxyribofuranoside to the VR at a MIC of 56 ug/mL.
Test [11] in a line: Ratio measured as the VR of C-3''-deoxyribofuranoside to the VR at a MIC of 6 ug/mL.
The nature of test [12]: Ratio measured as the VR of C-3''-deoxyribofuranoside to the VR at a MIC of 15 ug/mL.
The nature of test [13]: Ratio measured as the VR of C-3''-deoxyribofuranoside to the VR at a MIC of 18 ug/mL.
The nature of test [14]: Ratio measured as the VR of C-3''-deoxyribofuranoside to the VR at a MIC of 34 ug/mL.

Turning to `Nc1nc(N)c2nnn(C3CC(CO)CC3O)c2n1` (configuration not stated), the VR in test [1] was 1.3. The same compound yielded an MIC50 in [2] of 200 µg/mL (≈ 754 µM).
Turning to `Nc1nc(O)c2ncn(C3CC(CO)CC3O)c2n1` (configuration not stated), the VR was 1.3 in [1]; 2.6 and 3.1 and 1.9 in [3]; 0 in test [4]. In test [2], the MIC50 came out at 260 µg/mL (≈ 980 µM).
`Nc1nc(Cl)c2ncn([C@@H]3C[C@H](CO)C[C@H]3O)c2n1`: the MIC50 in test [5] is 190 µg/mL (≈ 670 µM); in [2] it was above 284 µg/mL. Also, the VR in [1] amounted to 0.5; in test [3], 0.1; in test [4], 1.5.
Consider `Nc1nc2c(ncn2COCCO)c(=O)[nH]1` [ACYCLOVIR], for which the VR in [3] was 5.7; in test [4] it was 0. Moreover, the MIC50 in test [6] (Human alphaherpesvirus 1, read-out: MIC50) worked out at 3 µg/mL (≈ 13.3 µM). The Ratio in [7] came out at 0.33.
As to `NC(=O)c1ncn([C@@H]2O[C@H](CO)[C@@H](O)[C@H]2O)n1` [RIBAVIRIN], the VR in test [1] is 2.6 and 2.9. Also, the Ratio worked out at 0.19 in test [8] and 0.45 in [9].
As to `Nc1ncnc2c1ncn2[C@@H]1O[C@H](CO)[C@@H](O)[C@@H]1O` [VIDARABINE], the MIC50 in test [5] was 6 µg/mL (≈ 22.5 µM); in [6] it was 15 µg/mL and 18 µg/mL and 34 µg/mL. For the same compound, the Ratio in test [10] was determined as 1.44; in [11] it was 0.63; in test [12], 1.3; in test [13], 1.5; in test [14] it was 0.95. Besides, the VR in test [3] is 2 and 2.1; in test [4] it was 2.4.
